According to the M2OR odorant receptor database:
Changes are numbered by the printed parent chain.

Assays:
Details in all cases: stereoisomer not certain
OR6S1 (Homo sapiens) = biological target: T1, OR6S1 (Homo sapiens) (UniProt Q8NH40)
T1 sequence (whole entry): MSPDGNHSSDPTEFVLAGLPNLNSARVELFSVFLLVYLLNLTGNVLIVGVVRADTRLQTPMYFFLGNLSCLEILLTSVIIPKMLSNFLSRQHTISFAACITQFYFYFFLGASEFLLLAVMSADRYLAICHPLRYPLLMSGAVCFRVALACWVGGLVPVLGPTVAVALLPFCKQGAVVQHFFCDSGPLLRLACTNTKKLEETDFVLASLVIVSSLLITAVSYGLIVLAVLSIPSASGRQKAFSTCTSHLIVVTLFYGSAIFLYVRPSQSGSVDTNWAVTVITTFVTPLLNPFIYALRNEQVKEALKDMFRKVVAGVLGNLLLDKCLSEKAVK
Summary of the method: (§1)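 Each receptor–molecule pair is labelled responsive or non-responsive (inactive) according to whether the original authors judged the measured signal statistically different from baseline. The data were taken from the main text and supplementary material of published papers and checked for typos and inconsistencies. Assay methods differed by source, with transient luciferase assays in mammalian cell lines being common.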

OR6T1 (Homo sapiens) = biological target: T2, OR6T1 (Homo sapiens) (UniProt Q8NGN1)
T2 sequence (whole entry): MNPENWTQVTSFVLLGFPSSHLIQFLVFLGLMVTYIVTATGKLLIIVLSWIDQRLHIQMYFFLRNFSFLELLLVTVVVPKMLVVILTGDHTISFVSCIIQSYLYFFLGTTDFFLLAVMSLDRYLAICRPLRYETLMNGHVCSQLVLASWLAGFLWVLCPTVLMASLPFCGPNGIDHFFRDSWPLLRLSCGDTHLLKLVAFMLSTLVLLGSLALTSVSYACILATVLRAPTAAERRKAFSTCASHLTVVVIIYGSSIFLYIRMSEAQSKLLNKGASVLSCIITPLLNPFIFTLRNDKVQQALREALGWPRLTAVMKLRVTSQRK
Summary of the method: as §1

OR6V1 (Homo sapiens) = biological target: T3, OR6V1 (Homo sapiens) (UniProt Q8N148)
T3 sequence (whole entry): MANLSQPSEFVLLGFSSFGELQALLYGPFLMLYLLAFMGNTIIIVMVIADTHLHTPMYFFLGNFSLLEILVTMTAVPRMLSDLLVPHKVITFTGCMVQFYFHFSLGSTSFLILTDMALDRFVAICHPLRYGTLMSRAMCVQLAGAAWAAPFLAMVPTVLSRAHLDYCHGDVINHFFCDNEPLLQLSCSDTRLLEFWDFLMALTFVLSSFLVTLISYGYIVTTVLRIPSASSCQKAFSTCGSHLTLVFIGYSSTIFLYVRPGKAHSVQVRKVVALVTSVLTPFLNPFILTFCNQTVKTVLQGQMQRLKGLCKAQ
Summary of the method: as §1

OR6X1 (Homo sapiens) = biological target: T4, OR6X1 (Homo sapiens) (UniProt Q8NH79)
T4 sequence (whole entry): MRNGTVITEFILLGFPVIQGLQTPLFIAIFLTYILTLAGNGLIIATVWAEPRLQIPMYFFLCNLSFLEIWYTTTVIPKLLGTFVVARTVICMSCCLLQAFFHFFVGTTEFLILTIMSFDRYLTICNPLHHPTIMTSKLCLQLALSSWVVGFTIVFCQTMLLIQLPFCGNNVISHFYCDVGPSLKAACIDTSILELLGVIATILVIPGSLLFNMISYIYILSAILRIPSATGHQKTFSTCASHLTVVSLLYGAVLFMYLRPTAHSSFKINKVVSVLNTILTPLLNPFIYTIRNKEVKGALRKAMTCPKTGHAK
Summary of the method: as §1

OR6Y1 (Homo sapiens) = biological target: T5, OR6Y1 (Homo sapiens) (UniProt Q8NGX8)
T5 sequence (whole entry): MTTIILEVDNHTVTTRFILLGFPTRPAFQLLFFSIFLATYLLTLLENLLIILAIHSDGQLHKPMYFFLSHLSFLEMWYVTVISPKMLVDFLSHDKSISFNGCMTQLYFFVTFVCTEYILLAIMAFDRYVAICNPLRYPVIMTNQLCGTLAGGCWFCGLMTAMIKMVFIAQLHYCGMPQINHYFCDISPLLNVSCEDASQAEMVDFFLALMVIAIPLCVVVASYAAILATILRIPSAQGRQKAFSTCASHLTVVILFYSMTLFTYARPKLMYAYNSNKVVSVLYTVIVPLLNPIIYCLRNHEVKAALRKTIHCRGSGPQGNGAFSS
Summary of the method: as §1

OR7A10 (Homo sapiens) = biological target: T6, OR7A10 (Homo sapiens) (UniProt O76100)
T6 sequence (whole entry): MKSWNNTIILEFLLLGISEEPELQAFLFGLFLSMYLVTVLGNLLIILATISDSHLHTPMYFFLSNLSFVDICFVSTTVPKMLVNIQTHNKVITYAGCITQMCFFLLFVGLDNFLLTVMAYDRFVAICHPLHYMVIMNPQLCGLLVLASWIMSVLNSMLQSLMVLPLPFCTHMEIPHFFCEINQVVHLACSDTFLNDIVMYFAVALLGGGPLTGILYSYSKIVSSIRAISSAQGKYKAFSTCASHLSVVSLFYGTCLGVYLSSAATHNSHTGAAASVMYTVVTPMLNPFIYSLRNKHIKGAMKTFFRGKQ
Summary of the method: as §1

OR7A17 (Homo sapiens) = biological target: T7, OR7A17 (Homo sapiens) (UniProt O14581)
T7 sequence (whole entry): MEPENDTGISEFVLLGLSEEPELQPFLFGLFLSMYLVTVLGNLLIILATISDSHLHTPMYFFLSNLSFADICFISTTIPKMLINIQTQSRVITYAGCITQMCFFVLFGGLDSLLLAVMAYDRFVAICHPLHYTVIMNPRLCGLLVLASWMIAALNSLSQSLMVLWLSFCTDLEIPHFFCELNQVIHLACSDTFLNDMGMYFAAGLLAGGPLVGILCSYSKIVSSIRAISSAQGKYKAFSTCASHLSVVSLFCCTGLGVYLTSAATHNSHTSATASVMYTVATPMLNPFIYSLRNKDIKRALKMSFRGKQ
Summary of the method: as §1

OR7A5 (Homo sapiens) = biological target: T8, OR7A5 (Homo sapiens) (UniProt Q15622)
T8 sequence (whole entry): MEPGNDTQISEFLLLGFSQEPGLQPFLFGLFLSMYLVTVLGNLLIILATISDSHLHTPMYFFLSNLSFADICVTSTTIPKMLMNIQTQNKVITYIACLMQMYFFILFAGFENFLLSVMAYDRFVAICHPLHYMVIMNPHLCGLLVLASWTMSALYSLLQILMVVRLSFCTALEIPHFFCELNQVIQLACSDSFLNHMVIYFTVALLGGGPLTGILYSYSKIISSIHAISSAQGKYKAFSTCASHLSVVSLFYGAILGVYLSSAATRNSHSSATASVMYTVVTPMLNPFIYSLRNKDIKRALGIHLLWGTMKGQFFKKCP
Summary of the method: as §1

OR6S1 T42I V156I = test system: T9, OR6S1 T42I V156I
T9 sequence (whole entry): T1 sequence (whole entry) with T42I, V156I
Summary of the method: as §1

OR6T1 N2D = test system: T10, OR6T1 N2D
T10 sequence (whole entry): T2 sequence (whole entry) with N2D
Summary of the method: as §1

Measured: odorant receptor agonist call;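 also: active if original authors judged signal statistically different from baseline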

CCCCCC(S)C(C)CO (stereo unspecified)
inactive: OR6S1 (Homo sapiens) | OR6T1 (Homo sapiens) | OR6V1 (Homo sapiens) | OR6X1 (Homo sapiens) | OR6Y1 (Homo sapiens) | OR7A10 (Homo sapiens) | OR7A17 (Homo sapiens) | OR7A5 (Homo sapiens)

CCC1OC(C)=C(O)C1=O (stereo unspecified)
inactive: OR6S1 (Homo sapiens) | OR6S1 T42I V156I | OR6T1 (Homo sapiens) | OR6T1 N2D | OR6V1 (Homo sapiens) | OR6X1 (Homo sapiens) | OR6Y1 (Homo sapiens) | OR7A10 (Homo sapiens) | OR7A17 (Homo sapiens) | OR7A5 (Homo sapiens)

CC(=O)c1c(C)c([N+](=O)[O-])c(C(C)(C)C)c([N+](=O)[O-])c1C
inactive: OR6S1 (Homo sapiens) | OR6T1 (Homo sapiens) | OR6V1 (Homo sapiens) | OR6X1 (Homo sapiens) | OR6Y1 (Homo sapiens) | OR7A10 (Homo sapiens) | OR7A17 (Homo sapiens) | OR7A5 (Homo sapiens)

CC1=NC(C)C(C)S1 (stereo unspecified)
inactive: OR6S1 (Homo sapiens) | OR6S1 T42I V156I | OR6T1 (Homo sapiens) | OR6T1 N2D | OR6V1 (Homo sapiens) | OR6X1 (Homo sapiens) | OR6Y1 (Homo sapiens) | OR7A10 (Homo sapiens) | OR7A17 (Homo sapiens) | OR7A5 (Homo sapiens)

CC(CO)CS (stereo unspecified)
inactive: OR6S1 (Homo sapiens) | OR6T1 (Homo sapiens) | OR6V1 (Homo sapiens) | OR6X1 (Homo sapiens) | OR6Y1 (Homo sapiens) | OR7A10 (Homo sapiens) | OR7A17 (Homo sapiens) | OR7A5 (Homo sapiens)

CCC1OC(=O)C(O)=C1C (stereo unspecified)
inactive: OR6S1 (Homo sapiens) | OR6S1 T42I V156I | OR6T1 (Homo sapiens) | OR6T1 N2D | OR6V1 (Homo sapiens) | OR6X1 (Homo sapiens) | OR6Y1 (Homo sapiens) | OR7A10 (Homo sapiens) | OR7A17 (Homo sapiens) | OR7A5 (Homo sapiens)

CCCCCCC=CCCC=O
inactive: OR6S1 (Homo sapiens) | OR6S1 T42I V156I | OR6T1 (Homo sapiens) | OR6T1 N2D | OR6V1 (Homo sapiens) | OR6X1 (Homo sapiens) | OR6Y1 (Homo sapiens) | OR7A10 (Homo sapiens) | OR7A17 (Homo sapiens) | OR7A5 (Homo sapiens)

CC1CCCCCCCCCCCCC(=O)C1 (stereo unspecified)
inactive: OR6S1 (Homo sapiens) | OR6T1 (Homo sapiens) | OR6V1 (Homo sapiens) | OR6X1 (Homo sapiens) | OR6Y1 (Homo sapiens) | OR7A10 (Homo sapiens) | OR7A17 (Homo sapiens) | OR7A5 (Homo sapiens)

Cc1cnc(C)c(C)n1
inactive: OR6S1 (Homo sapiens) | OR6S1 T42I V156I | OR6T1 (Homo sapiens) | OR6T1 N2D | OR6V1 (Homo sapiens) | OR6X1 (Homo sapiens) | OR6Y1 (Homo sapiens) | OR7A10 (Homo sapiens) | OR7A17 (Homo sapiens) | OR7A5 (Homo sapiens)

CCC(S)C(C)CO (stereo unspecified)
inactive: OR6S1 (Homo sapiens) | OR6T1 (Homo sapiens) | OR6V1 (Homo sapiens) | OR6X1 (Homo sapiens) | OR6Y1 (Homo sapiens) | OR7A10 (Homo sapiens) | OR7A17 (Homo sapiens) | OR7A5 (Homo sapiens)

CC1=C(O)C(=O)OC1C (stereo unspecified)
inactive: OR6S1 (Homo sapiens) | OR6S1 T42I V156I | OR6T1 (Homo sapiens) | OR6T1 N2D | OR6V1 (Homo sapiens) | OR6X1 (Homo sapiens) | OR6Y1 (Homo sapiens) | OR7A10 (Homo sapiens) | OR7A17 (Homo sapiens) | OR7A5 (Homo sapiens)

CC1=C(O)C(=O)C(C)O1 (stereo unspecified)
inactive: OR6S1 (Homo sapiens) | OR6S1 T42I V156I | OR6T1 (Homo sapiens) | OR6T1 N2D | OR6V1 (Homo sapiens) | OR6X1 (Homo sapiens) | OR6Y1 (Homo sapiens) | OR7A10 (Homo sapiens) | OR7A17 (Homo sapiens) | OR7A5 (Homo sapiens)

CCCCC(S)C(C)CO (stereo unspecified)
inactive: OR6S1 (Homo sapiens) | OR6T1 (Homo sapiens) | OR6V1 (Homo sapiens) | OR6X1 (Homo sapiens) | OR6Y1 (Homo sapiens) | OR7A10 (Homo sapiens) | OR7A17 (Homo sapiens)
active: OR7A5 (Homo sapiens)

CCCC(S)CCOC(C)=O (stereo unspecified)
inactive: OR6S1 (Homo sapiens) | OR6S1 T42I V156I | OR6T1 (Homo sapiens) | OR6T1 N2D | OR6V1 (Homo sapiens) | OR6X1 (Homo sapiens) | OR6Y1 (Homo sapiens) | OR7A10 (Homo sapiens) | OR7A17 (Homo sapiens) | OR7A5 (Homo sapiens)

CCCCCC(=O)C(C)C(C)=O (stereo unspecified)
inactive: OR6S1 (Homo sapiens) | OR6T1 (Homo sapiens) | OR6V1 (Homo sapiens) | OR6X1 (Homo sapiens) | OR6Y1 (Homo sapiens) | OR7A10 (Homo sapiens) | OR7A17 (Homo sapiens) | OR7A5 (Homo sapiens)
